MT1-MMP act inh – blockers of MT1-MMP proenzyme processing, primary screen, HT1080 RFP-PRO-GFP cells, GFP/RFP fluorescence. GFP/RFP ratio change, % at 20 µM. Matrix metalloproteinase-14 (Homo sapiens), P50281. GFP/RFP ratio fluorescence, overnight; percent of plate control window, DMSO zero. 360,000 compounds, 0.061% hits;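 active = GFP/RFP ratio change of at least 30% with cell ATP level not reduced by more than half and red fluorescence within 50% of control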
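Assay system: HT1080 RFP-PRO-GFP cells. Benchmarks: DMSO vehicle wells and RFP-L50D-GFP reporter cell wells. Times: overnight cell settling, then overnight compound exposure, 37 °C, 5% CO2. Compound: 20 µM single dose, 1% DMSO. Read-out basis: GFP/RFP fluorescence ratio.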
CSN inh – inhibitors of CSN-mediated cullin deneddylation, primary screen, biochemical, fluorescence polarization, uHTS. COP9 signalosome complex subunit 5 (Homo sapiens), Q92905. inhibition, % at 12.5 µM. 360,000 compounds, 0.38% hits. Purified CSN, SCF-Nedd8-OG deneddylation;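 active = pattern-corrected inhibition above about 35%, with an unprinted fluorescence ratio check between 0.5 and 1.5, limit read from the data, passing the limit was not always enough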;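 note: 0% = enzyme with substrate and 100% = substrate without enzyme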
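assay system = purified human Csn5 enzyme expressed in HEK293T cells | amount = 0.24 nM enzyme | buffer or medium = Tris/NaCl/DTT buffer, pH 7.5 | reagent = 10 nM SCFSkp2-Nedd8OG | compound = one concentration, 12.5 µM, 0.25% DMSO | times = 90 min reaction at room temperature | signal = FP | read-out basis = % inhibition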
SUMO1 PPI mod – modulators of SUMO1 protein-protein interactions, primary screen, biochemical, uHTS | 360,000 compounds, 0.33% hits | AID 602429, 2012 | SUMO1 binding to a labelled peptide, TR-FRET, 1 h | inhibition, % at 20 µM; in the data active = inhibition above about 37%
Target sequence (P63165 whole entry, looked up): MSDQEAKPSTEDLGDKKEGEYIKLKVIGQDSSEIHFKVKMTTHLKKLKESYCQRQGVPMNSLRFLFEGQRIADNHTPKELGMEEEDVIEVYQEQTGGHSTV
Rpn11 inh – Rpn11 (PSMD14) deubiquitinase inhibitors, primary screen, biochemical, fluorescence polarization, uHTS. human 26S proteasome, Ub4-pepOG fluorescence polarization; 20S core pre-blocked with epoxomicin. 26S proteasome non-ATPase regulatory subunit 14 (Homo sapiens), O00487. inhibition, % at 20 µM. 360,000 compounds, 0.59% hits;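 active = inhibition at 20 µM, scaled to each plate's controls, above about 33%, limit read from the data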
Target sequence (O00487 whole entry, looked up): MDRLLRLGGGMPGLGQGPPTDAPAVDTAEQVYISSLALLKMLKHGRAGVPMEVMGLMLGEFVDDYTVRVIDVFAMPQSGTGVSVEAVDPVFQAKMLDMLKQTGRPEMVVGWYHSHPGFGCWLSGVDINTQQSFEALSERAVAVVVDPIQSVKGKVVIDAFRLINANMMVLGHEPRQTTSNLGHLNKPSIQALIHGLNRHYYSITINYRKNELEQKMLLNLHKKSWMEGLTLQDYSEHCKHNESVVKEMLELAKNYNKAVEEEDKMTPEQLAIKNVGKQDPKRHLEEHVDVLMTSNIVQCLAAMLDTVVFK
SKN-1 block – suppressors of acrylamide-induced Pgst-4::GFP reporter in worms, primary screen, SKN-1 inhibitor project, whole organism, uHTS, GFP/RFP fluorescence ratio, strain VP596. 360,000 compounds, 0.49% hits. inhibition, % at 21.8 µM. AID 624304, 2012. C. elegans VP596 Pgst-4::GFP/RFP ratio, 24 h;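 active = interference check ratio from 0.5 to 1.5 plus GFP to RFP signal ratio inhibition reaching or exceeding a fixed threshold, cut at about 30% in these data, passing the limit was not always enough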
DNMT1 block – human DNMT1 methyltransferase inhibitors, primary screen, biochemical, molecular beacon, fluorescence, HinP1I cleavage, uHTS. DNA (cytosine-5)-methyltransferase 1 (Homo sapiens), P26358. inhibition (reported as % activation of signal), % at 10 µM. 360,000 compounds, 0.83% hits. AID 588458, 2011; in the data active = inhibition above about 50%
DNMT1 inh conf – DNMT1 methyltransferase inhibitor retest, confirmation, biochemical, molecular beacon, fluorescence, single concentration; shares compounds with DNMT1 block; DNMT1 molecular beacon HinP1I cleavage; inhibition, % at 10 µM; 2,300 compounds, 8% hits;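 active = average inhibition of at least 30% in the single-concentration confirmation test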
Beacon interf – beacon fluorescence artifact counter-screen | shares compounds with DNMT1 block | DNMT1 molecular beacon spectral interference counterscreen, fluorescence 485/520 | activation (fluorescence interference), % at 10 µM | 2,300 compounds, 1% hits | AID 602387;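 active = activation of at least 30% at 10 µM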;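 note: DNMT1 catalytic domain with a HinP1I cleavage step and a FAM/dabcyl DNA beacon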
Starred values were filed as active, the others as inactive; . = not tested or not shown. An excerpt weighted towards active compounds, which were near 2.3% of everything screened.

SMILES	MT1-MMP act inh	CSN inh	SUMO1 PPI mod	Rpn11 inh	SKN-1 block	DNMT1 block	DNMT1 inh conf	Beacon interf
CCOc1cc(/C=N/NC(=O)c2ccc(CN3CCOCC3)cc2)ccc1OC	0	1	-7	3	-1	6	.	.
Cc1cc(C)n2c(Br)c(CSc3nc4ccccc4o3)nc2n1	-7	9	10	-16	4	59*	15	7
O=C(Nc1ccc(N2CCCC2)cc1)c1cccc(F)c1	-3	3	0	-9	35	65*	2	4
Cc1ccc(S(=O)(=O)N2CCN(C(=O)c3cccc(-n4cccc4)c3)CC2)cc1	-1	9	11	-14	21	32	.	.
O=C1C(=O)c2ccccc2C(O)=C1c1ccccc1F	6	-1	-29	-2	7	-3	.	.
COCCNC(=O)C1(C)CCN(Cc2cccc(Oc3ccccc3)c2)C1 (stereo not drawn)	4	-2	4	-2	6	-4	.	.
Cc1ccc(NC(=O)COc2coc(CN3CCc4ccccc43)cc2=O)cc1Cl	0	-2	6	9	-7	59*	1	3
Cc1ccc(NC(=O)C2CCCN(S(=O)(=O)c3cccc4nonc34)C2)cc1 (stereo not drawn)	-2	3	-9	8	6	6	.	.
O=S1(=O)N[C@@H](Cc2ccccc2)COc2cccc(N3CCC[C@H]3CO)c21	7	0	4	.	-3	.	.	.
Cn1nc(CC(=O)NC2CCCCCCCCCCC2)c2ccccc2c1=O	2	1	-5	-3	19	69*	1	0
COc1ccc(-c2cccc(N3CCN(c4ccccn4)CC3)n2)cc1OC	12	-2	-3	-14	8	-3	.	.
c1ccc(COc2ccc(-c3cc4nc(NCCCn5ccnc5)ccn4n3)cc2)cc1	4	2	-24	9	12	-28	.	.
COC(=O)[C@@]12C[C@@H](CC(=O)NCCCCc3ccccc3)C(=O)N(Cc3ccc4c(c3)OCO4)C1=CCC(C)(C)C2	-9	-3	6	.	-12	.	.	.
CCOCCCNC(=O)C1CCN(S(=O)(=O)N2CCCC2)CC1	3	-1	1	-2	4	72*	3	4
O=C(COC(=O)c1ccccc1)NCc1ccco1	3	18	3	-24	-30	74*	6	4
Cc1nc2nc(-c3ccccc3)cc(=O)n2[nH]1	-1	-3	-2	0	-3	-3	.	.
CCCc1nc2c3ccccc3ccn2c1CC(C)(C)C	-1	-1	10	-9	2	6	.	.
Cc1cc(/C=C2/C(=O)N(C)C(=S)N2C)ccc1N1CCCC1	-73	90	-55	.	32	2	.	.
NC(CCc1ccccc1)c1csc(Nc2cnccn2)n1 (stereo not drawn)	-7	-2	-2	-5	10	-7	.	.
Cc1ccc(OCCn2ncc3ccccc3c2=O)c(C)c1	4	-4	2	2	-5	51*	5	7
CCCCNC(=O)C1C(c2ccc(OC)cc2)=Nc2ccccc2N1C(=O)c1ccncc1 (stereo not drawn)	1	1	-11	.	4	.	.	.
Cc1ccc(CNC(=O)c2ccc(-n3cccc3)cc2)cc1	1	22	4	13	4	95*	13	5
Cc1ccccc1NC(=O)c1cc(-c2ccco2)nc2ccccc12	1	12	1	8	-8	46	1	3
Cc1cccc(N2CCN(C(C(=O)NCc3ccccc3)c3ccc(C(F)(F)F)cc3)CC2)c1C (stereo not drawn)	-10	4	-2	.	11	.	.	.
Cc1ccc(-c2nnc(SCC(=O)Nc3sc(C)c(C)c3C#N)n2C)cc1	2	12	-1	9	15	52*	3	-4
SMILES	MT1-MMP act inh	CSN inh	SUMO1 PPI mod	Rpn11 inh	SKN-1 block	DNMT1 block	DNMT1 inh conf	Beacon interf
O=C(COC(=O)COc1ccccc1)NCc1ccco1	8	-4	5	13	-10	3	.	.
C=CCn1c(C)cc(-c2csc(NC(=O)C3CCN(c4ncnc5sc(C)c(C)c45)CC3)n2)c1C	2	8	-1	36	-5	65*	3	-7
O=C(Nc1ccc(N2CCCC2)cc1)c1ccccc1F	-10	8	-1	16	6	72*	4	10
CN(CC(=O)Nc1c(Cl)cccc1Cl)C(=O)c1cccc(-n2cccc2)c1	-2	22	18	-4	2	69*	-1	1
CS(=O)(=O)Nc1cccc(NC(=O)c2cccc3c(-c4cccc(C(N)=O)c4)coc23)c1	-6	-3	21	4	22	-4	.	.
CC1NC(=O)c2cc3ccccc3cc2-n2c1nc1cc(Cl)ccc1c2=O (stereo not drawn)	9	1	-6	2	-1	-10	.	.
CCCNC(=O)C1(C)CCN(Cc2cc(-c3ccccc3)on2)C1 (stereo not drawn)	3	-2	-1	-6	-3	3	.	.
